Measurements reported in PMC10147382 (ACS chemical neuroscience, 2022).
“And” between values parts separate entries of the source, which are not always exact repeats. Equal values may be shown once. Read-outs that look alike come from different tables or passages of the source.

Tests used:
[1] = target: 5-HT1D receptor (Homo sapiens, UniProt P28221); assay: 5-HTome G protein activation BRET screen; format: cell-based; details: 5-HTome screen
Summary of the method: (§1)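 Human 5-HT receptors (12 in the panel) are tested by G protein-dissociation BRET2. Cells are reverse-transfected about 48 h before assay with receptor:Gα-Rluc8:Beta:GFP2-γ (TRUPATH) at 1:1:1:1 and plated in 1% dFBS. Drug is added in HBSS/20 mM HEPES pH 7.4 with 0.3% BSA and 0.03% ascorbic acid, then incubated 60 min at 37°C. Coelenterazine 400a is 5 uM final. The 510/400 ratio is normalized to % positive control, with EC50/Emax from log(agonist) vs response. Three independent experiments in triplicate.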

[2] = target: T1, 5-HT2A receptor (Homo sapiens, UniProt P28223); assay: Calcium flux assay; format: cell-based
Summary of the method: (§2)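 Flp-In 293 T-Rex cells stably carry tetracycline-inducible human 5-HT2A or 5-HT2C. Expression is induced with tetracycline (2 ug/mL) the day before, with about 7,500 cells/well in 1% dialyzed FBS. Cells are loaded with Fluo-4 Direct for 1 h at 37°C in HBSS/20 mM HEPES pH 7.4 with 2.5 mM probenecid, then held 15 min at RT. Fluorescence is read 10 s baseline, then 5-10 min after drug. Peak fold-over-basal or AUC is normalized to % 5-HT, with EC50/Emax from nonlinear regression.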
Target sequence in this assay (P28223 whole entry): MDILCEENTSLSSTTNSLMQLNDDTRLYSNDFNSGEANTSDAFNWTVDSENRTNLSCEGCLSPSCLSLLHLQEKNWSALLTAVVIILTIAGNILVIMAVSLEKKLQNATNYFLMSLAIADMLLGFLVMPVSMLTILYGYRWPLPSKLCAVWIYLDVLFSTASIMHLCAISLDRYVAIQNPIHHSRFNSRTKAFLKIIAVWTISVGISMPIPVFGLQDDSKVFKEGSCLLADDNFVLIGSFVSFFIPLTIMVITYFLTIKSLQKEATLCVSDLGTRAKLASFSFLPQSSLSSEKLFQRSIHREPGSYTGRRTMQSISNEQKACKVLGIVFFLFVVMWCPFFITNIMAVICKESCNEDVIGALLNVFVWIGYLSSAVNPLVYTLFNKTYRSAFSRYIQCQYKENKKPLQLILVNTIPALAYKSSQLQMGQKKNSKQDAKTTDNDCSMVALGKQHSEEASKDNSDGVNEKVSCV

[3] = system: mice; assay: Elevated plus maze; format: in vivo, mouse; details: 30 minutes and 4 hours post single s.c. injection
Summary of the method: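 Elevated plus maze in mice given a single subcutaneous injection of test compound or a reference psychedelic. Time in open vs closed arms and arm entries are scored at 30 min and 4 h post-injection. n=10/group, mean ± S.E.M. Analysis is two-way ANOVA with Dunnett's post hoc test.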

[4] = system: humans; details: cited from earlier work
[5] = system: patients; details: cited from earlier work
[6] = system: mice; assay: Head twitch response; format: in vivo, mouse
[7] = target: T2, 5-HT2B receptor (Homo sapiens, UniProt P41595); assay: G protein; format: cell-based
T2 sequence (P41595 whole entry): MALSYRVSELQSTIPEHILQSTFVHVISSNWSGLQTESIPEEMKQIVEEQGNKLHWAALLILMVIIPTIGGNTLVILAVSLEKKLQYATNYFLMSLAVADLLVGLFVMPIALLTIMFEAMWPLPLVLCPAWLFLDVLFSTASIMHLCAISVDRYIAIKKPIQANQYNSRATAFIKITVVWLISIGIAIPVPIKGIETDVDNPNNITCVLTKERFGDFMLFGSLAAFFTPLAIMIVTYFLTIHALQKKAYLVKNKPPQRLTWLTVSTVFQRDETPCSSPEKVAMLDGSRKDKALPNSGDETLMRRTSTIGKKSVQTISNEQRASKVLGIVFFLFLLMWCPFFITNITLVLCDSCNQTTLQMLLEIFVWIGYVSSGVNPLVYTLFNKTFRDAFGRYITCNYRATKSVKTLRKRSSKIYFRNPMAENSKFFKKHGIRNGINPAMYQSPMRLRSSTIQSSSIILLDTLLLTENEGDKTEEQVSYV

[8] = target: 5-HT1A receptor (Homo sapiens, UniProt P08908); assay: 5-HTome G protein activation BRET screen; format: cell-based; details: 5-HTome screen
5-HT1A receptor, sequence (P08908 whole entry): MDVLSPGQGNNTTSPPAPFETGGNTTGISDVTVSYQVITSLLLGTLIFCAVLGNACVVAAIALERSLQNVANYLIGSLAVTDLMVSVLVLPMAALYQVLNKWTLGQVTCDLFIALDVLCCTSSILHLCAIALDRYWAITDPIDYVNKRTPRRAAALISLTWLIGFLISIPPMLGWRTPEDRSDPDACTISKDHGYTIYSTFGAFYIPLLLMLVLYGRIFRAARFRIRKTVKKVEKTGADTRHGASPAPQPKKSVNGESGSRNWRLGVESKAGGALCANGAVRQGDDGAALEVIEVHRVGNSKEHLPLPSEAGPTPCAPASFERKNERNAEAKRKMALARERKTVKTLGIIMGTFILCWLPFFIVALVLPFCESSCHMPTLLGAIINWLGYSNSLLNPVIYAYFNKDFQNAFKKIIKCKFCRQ
Summary of the method: as §1

[9] = system: auxilin knockout (KO) mice; assay: Auxilin KO Parkinson's model, balance beam; format: in vivo, mouse; details: 10 mg/kg i.p., 15 to 30 minutes after treatment
Summary of the method: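 Auxilin KO and WT mice aged 9-12 months, sex balanced, n=5-7/group. Vehicle is 0.85% saline i.p. at 10 ml/kg. Test compound is 10 mg/kg i.p. in 0.85% saline with 2 molar equivalents of glacial acetic acid, at 10 ml/kg. Baseline testing is done one week before treatment and repeated 15-30 min post-dose. Balance beam: mice walk a raised narrow beam to a safety box, scored as average crossing time and crossings per minute. Mean ± S.E.M.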

[10] = system: mice; assay: Open field test; format: in vivo, mouse; details: for effect on general locomotion: s.c.
[11] = system: cats; details: cited from earlier work
[12] = system: auxilin knockout (KO) mice; assay: Auxilin KO Parkinson's model, hind limb clasping; format: in vivo, mouse; details: 10 mg/kg i.p., 15 to 30 minutes after treatment
Summary of the method: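 Auxilin KO and WT mice aged 9-12 months, sex balanced, n=5-7/group, treated i.p. with vehicle (0.85% saline) or test compound at 10 mg/kg in saline with 2 molar equivalents of acetic acid, at 10 ml/kg. Testing is done one week pre-treatment and 15-30 min post-dose. Mice are held by the tail base and lowered for 30 s. Clasping is scored 0 (none), 1 (one limb) or 2 (both limbs), and total clasping duration is recorded. Kruskal-Wallis with Dunn's post hoc test.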

[13] = target: 5-HT1F receptor (Homo sapiens, UniProt P30939); assay: 5-HTome G protein activation BRET screen; format: cell-based
5-HT1F receptor, sequence (P30939 whole entry): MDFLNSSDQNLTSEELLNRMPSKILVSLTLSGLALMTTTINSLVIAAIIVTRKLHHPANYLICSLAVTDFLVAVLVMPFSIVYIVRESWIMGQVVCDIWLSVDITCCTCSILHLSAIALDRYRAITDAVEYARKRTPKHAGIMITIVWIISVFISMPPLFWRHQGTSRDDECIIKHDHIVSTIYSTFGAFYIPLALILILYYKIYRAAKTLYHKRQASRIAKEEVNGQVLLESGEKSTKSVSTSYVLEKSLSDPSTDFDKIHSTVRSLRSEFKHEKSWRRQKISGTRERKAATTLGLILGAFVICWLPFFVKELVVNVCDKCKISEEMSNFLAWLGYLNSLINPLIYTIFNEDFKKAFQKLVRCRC
Summary of the method: as §1

[14] = system: rats; details: 10 mg/kg, s.c. or i.p. ref 12, 13; cited from earlier work
[15] = target: T3, 5-HT2C receptor (Homo sapiens, UniProt P28335); assay: G protein; format: cell-based
T3 sequence (P28335 33-458): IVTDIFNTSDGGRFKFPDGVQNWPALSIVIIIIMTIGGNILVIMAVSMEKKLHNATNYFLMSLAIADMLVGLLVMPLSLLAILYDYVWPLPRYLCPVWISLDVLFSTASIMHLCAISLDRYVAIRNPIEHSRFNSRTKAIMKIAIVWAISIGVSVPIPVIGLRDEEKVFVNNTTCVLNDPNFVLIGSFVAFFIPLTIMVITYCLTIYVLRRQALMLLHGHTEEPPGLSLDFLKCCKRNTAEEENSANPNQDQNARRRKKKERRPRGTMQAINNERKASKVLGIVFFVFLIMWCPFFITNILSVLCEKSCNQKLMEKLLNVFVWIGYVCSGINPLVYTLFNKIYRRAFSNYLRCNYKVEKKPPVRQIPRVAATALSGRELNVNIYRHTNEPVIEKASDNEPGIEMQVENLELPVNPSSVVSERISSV

[16] = target: T1, 5-HT2A receptor; assay: Radioligand displacement assay; format: binding; details: standard radioligand 125I-DOI
Target sequence in this assay (P28223 whole entry): as the sequence (P28223 whole entry) above

[17] = target: 5-HT1B receptor (Homo sapiens, UniProt P28222); assay: 5-HTome G protein activation BRET screen; format: cell-based; details: 5-HTome screen
Summary of the method: as §1

[18] = target: T1, 5-HT2A receptor; assay: G protein; format: cell-based
Target sequence in this assay (P28223 whole entry): as above

[19] = target: 5-HT1e receptor (Homo sapiens, UniProt P28566); assay: 5-HTome G protein activation BRET screen; format: cell-based; details: 5-HTome screen
5-HT1e receptor, sequence (P28566 whole entry): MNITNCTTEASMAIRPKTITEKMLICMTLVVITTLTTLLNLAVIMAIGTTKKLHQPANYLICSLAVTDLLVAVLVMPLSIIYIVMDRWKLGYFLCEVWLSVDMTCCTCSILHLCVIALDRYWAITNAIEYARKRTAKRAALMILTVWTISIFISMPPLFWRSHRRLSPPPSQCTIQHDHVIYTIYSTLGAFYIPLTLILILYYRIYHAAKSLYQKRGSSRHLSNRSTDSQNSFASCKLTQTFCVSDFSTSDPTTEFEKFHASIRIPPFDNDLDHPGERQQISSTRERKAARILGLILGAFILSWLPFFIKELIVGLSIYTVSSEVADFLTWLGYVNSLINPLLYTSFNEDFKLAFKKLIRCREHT
Summary of the method: as §1

[20] = system: rabbits; details: cited from earlier work
[21] = target: T3, 5-HT2C receptor; assay: Calcium flux assay; format: cell-based; details: relative to 5-HT
Summary of the method: as §2

[22] = system: mice; assay: Novelty suppressed feeding; format: in vivo, mouse; details: 7 days post-drug administration; 10mg/kg
[23] = target: norepinephrine transporter (NET) (Homo sapiens, UniProt P23975); assay: SafetyScreen44 broad screen; format: binding; details: 10 uM
norepinephrine transporter (NET), sequence (P23975 whole entry): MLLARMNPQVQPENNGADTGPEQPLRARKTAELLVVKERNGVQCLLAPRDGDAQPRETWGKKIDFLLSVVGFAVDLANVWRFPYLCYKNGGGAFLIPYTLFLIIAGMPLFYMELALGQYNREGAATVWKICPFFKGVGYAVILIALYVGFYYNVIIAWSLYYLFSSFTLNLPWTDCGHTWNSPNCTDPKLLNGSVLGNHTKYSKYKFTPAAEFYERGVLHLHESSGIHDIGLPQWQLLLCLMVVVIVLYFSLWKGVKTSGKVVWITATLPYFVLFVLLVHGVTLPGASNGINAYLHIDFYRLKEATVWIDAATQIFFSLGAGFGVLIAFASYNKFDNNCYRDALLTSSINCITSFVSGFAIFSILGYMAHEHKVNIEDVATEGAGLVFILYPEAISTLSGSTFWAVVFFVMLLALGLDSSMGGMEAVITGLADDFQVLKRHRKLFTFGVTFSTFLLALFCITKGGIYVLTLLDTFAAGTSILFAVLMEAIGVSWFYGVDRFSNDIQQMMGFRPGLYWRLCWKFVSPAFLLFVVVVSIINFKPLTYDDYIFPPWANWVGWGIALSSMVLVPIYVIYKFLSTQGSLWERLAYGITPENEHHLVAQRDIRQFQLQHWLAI
Summary of the method: (§3)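 Broad binding screen of 44 targets (GPCRs, nuclear receptors, ion channels, monoamine transporters, enzymes) with racemic test compound at 10 uM. Read-out is % displacement of each target's standard radioligand. A positive hit is defined as more than 50% displacement.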

[24] = system: rat smooth muscle; details: compared to serotonin and (R)-DOM ref 11; cited from earlier work
[25] = system: rats; details: cited from earlier work
[26] = target: dopamine 1 receptor (Homo sapiens, UniProt P21728); assay: Activity at other aminergic receptors
[27] = target: dopamine transporter (DAT) (Homo sapiens, UniProt Q01959); assay: SafetyScreen44 broad screen; format: binding; details: 10 uM
dopamine transporter (DAT), sequence (Q01959 whole entry): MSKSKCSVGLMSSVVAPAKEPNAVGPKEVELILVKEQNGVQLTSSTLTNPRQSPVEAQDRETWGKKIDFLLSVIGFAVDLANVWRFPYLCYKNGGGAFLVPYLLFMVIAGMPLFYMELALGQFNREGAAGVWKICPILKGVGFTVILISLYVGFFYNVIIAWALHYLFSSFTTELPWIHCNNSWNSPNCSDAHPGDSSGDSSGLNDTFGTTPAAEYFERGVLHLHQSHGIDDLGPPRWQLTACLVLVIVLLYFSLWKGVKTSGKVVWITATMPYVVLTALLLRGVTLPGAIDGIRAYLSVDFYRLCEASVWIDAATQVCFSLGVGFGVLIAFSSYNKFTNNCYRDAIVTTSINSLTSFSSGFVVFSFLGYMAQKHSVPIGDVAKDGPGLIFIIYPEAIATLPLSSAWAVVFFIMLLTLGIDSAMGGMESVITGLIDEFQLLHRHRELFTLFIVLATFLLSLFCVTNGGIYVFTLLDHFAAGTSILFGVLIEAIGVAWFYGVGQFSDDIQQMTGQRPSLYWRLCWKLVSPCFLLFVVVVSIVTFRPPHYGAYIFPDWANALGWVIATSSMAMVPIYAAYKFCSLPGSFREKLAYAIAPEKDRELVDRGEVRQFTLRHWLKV
Summary of the method: as §3

[28] = target: T1, 5-HT2A receptor; assay: β-arrestin2 recruitment BRET assay; format: cell-based
Target sequence in this assay (P32121 whole entry): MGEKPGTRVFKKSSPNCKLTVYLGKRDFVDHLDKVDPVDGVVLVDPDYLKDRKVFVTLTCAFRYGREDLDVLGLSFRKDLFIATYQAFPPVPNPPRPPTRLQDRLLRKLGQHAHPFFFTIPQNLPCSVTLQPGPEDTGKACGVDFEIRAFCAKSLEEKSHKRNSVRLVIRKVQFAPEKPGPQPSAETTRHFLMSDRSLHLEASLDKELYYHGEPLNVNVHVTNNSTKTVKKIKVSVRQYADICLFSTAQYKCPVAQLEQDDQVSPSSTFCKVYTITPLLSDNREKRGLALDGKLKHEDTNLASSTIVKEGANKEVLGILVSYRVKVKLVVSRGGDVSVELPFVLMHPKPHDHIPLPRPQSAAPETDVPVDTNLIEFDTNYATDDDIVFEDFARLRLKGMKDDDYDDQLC
Target sequence in this assay (P28223 whole entry): as the sequence (P28223 whole entry) above

[29] = target: adrenergic receptors; assay: Activity at other aminergic receptors; details: no/low activity
[30] = system: rats; details: cited from earlier work; remark: listed apart in the source
[31] = target: serotonin transporter (SERT) (Homo sapiens, UniProt P31645); assay: SafetyScreen44 broad screen; format: binding; details: 10 uM
Summary of the method: as §3

[32] = target: dopamine 2 receptor (Homo sapiens, UniProt P14416); assay: Activity at other aminergic receptors
[33] = target: T2, 5-HT2B receptor; assay: SafetyScreen44 broad screen; format: binding; details: 10 uM Ariadne; positive hit threshold
Summary of the method: as §3

[34] = Brain and plasma pharmacokinetic evaluation; format: in vivo, mouse; details: brain and plasma PK
[35] = target: T1, 5-HT2A receptor; assay: SafetyScreen44 broad screen; format: binding; details: 10 uM Ariadne; positive hit threshold
Summary of the method: as §3
Target sequence in this assay (P28223 whole entry): as above

[36] = read-out: EC50 (Gq), Gq dissociation BRET

5-HT1D receptor, sequence (P28221 whole entry): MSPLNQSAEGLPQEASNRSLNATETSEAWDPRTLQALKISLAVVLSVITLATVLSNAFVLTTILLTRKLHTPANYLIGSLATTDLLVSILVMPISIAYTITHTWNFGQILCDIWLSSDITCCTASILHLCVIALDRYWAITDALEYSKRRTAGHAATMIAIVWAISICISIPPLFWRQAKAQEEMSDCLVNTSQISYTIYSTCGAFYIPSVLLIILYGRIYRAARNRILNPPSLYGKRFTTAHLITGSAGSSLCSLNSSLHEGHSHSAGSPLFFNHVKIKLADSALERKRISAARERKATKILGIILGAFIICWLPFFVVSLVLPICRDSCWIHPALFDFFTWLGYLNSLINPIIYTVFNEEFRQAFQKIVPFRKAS

CC[C@@H](N)Cc1cc(OC)c(C)cc1OC [(R)-Ariadne]
EC50 [1]: 300 to 600 nM
EC50 ([2]; read-out: EC50 (calcium flux)): 30 nM
Emax (calcium flux) ([2]; relative to 5-HT): 96%
effect on open arm entries and time [3]: acute anxiogenic-like effect
hallucinogenic / psychoactive effect ([4]; 25 mg p.o. ref 6): no hallucinogenic effect but a mild threshold psychoactive effect
psychedelic effects ([4]; 100-300 mg, geriatric senile subjects ref 38): no psychedelics effects
hallucinogenic effects ([4]; up to 270 mg, healthy subjects ref 14): No hallucinations or perceptual alterations were observed
hallucinogenic effects ([4]; up to (and beyond) 100 mg per day, route not specified ref 8): no hallucinations
hallucinogenic effects ([4]; up to (and beyond) 100 mg per day, route not specified ref 8, listed as BL-3912A): lack of hallucinogenic effects
effect in geriatric senile subjects ([5]; 50 mg per day ref 8): Improvement in alertness, mobility and sociability
effect in subjects with Parkinson's disease ([5]; 100 mg per day ref 8): nearly complete remission of symptoms
effect in patients with schizophrenia and bipolar disorder ([5]; 50-100 mg per day ref 8): rapid remission of psychotic symptoms
HTR after pretreatment with 5-HT2A antagonist MDL100,907 (volinanserin) ([6]; MDL100907 0.01 and 0.032 mg/kg ip 15 min prior): completely inhibited
dose of peak (maximum) HTR ([6]; s.c.): 10 mg/kg
EC50 ([7]; 5-HTome screen): < 1000 nM
Emax ([7]; 5-HTome screen): > 70%
EC50 [7, 36]: 739 nM
EC50 [8]: 300 to 600 nM
number of balance beam runs, Aux-KO mice post-treatment [9]: significantly higher and comparable to WT mice
effect on general locomotion ([10]; 10 mg/kg): minor sedative effect
effect on general locomotion ([10]; 30 mg/kg): marked sedation
time in the center of the arena ([10]; mouse, in vivo): trend for spending less time in the center of the arena
DOM-like effects ([11]; 10 mg/kg, s.c., versus (R)-DOM 0.5 mg/kg): nearly no DOM-like effects
clasping duration, Aux-KO mice [12]: down to zero
clasping score, Aux-KO mice [12]: down to zero
EC50 ([13]; 5-HTome screen): 300 to 600 nM
avoidance behavior [14]: improved avoidance behavior
EC50 ([15]; 5-HTome screen): < 1000 nM
Emax ([15]; 5-HTome screen): > 70%
EC50 [15, 36]: 249 nM
Ki [16]: 53 nM
EC50 [17]: 4000 nM
EC50 ([18]; 5-HTome screen): < 1000 nM
Emax ([18]; 5-HTome screen): > 70%
EC50 [18, 36]: 149 nM
EC50 [19]: 300 to 600 nM
shift in potency between (R)-DOM and (R)-Ariadne [20]: 25 fold
Emax (calcium flux) [21]: 60%
latency to bite food pellets [22]: dose-dependent trend toward reducing latency to bite

CCC(N)Cc1cc(OC)c(C)cc1OC (stereo not shown) [Ariadne, 2-amino-1-(2,5-dimethoxy-4-methylphenyl)-butane]
activity at NET [23]: essentially no activity
hallucinogenic / psychoactive effect ([4]; 32 mg p.o. ref 6): no hallucinogenic effect but a mild threshold psychoactive effect
subjective effect (online experience report) ([4]; 75 mg orally, male ref 36): mild MDMA-like effects, but no obvious hallucinogenic effect
subjective effect (online experience report) ([4]; 125 mg orally, female ref 37): unique hybrid between MDMA-like and DOX/psychedelic-like activity
dose leading to discernable psychoactive effects ([4]; aggregate of human data): > 50 mg
dose up to which no hallucinogenic effects were observed ([4]; aggregate of human data): 100 to 300 mg
decrease in HTR count per 15 min compared to racemic DOPR ([6]; s.c.): > 3 fold
dose of peak (maximum) HTR ([6]; s.c.): 10 mg/kg
serotonergic-like spasmogenic effect [24]: weak serotonergic-like effect
Emax [7]: > 70%
combined score of DOM-like behavioral features ([11]; in comparison to (R)-DOM ref 10): low combined score of DOM-like behavioral features
substitution for MDMA stimulus [25]: full substitution for MDMA stimulus
EC50 [26]: > 10000 nM
selectivity of 5-HT2 agonism over 5-HT1F [13]: 0.5-1 log
activity at DAT [27]: essentially no activity
decrease in potency versus the alpha-methyl (DOx) counterpart [28]: ~ 4.5 fold
efficacy ([28]; normalized to 5-HT): 83%
Emax [15]: > 70%
Emax [18]: > 70%
decrease in potency versus the alpha-methyl (DOx) counterpart ([18]; Gq dissociation (Gq versus G11 for Ariadne/DOM)): 4-to-6 fold and 6 fold
Emax ([18]; read-out: Emax (Gq)): 80%
EC50 [29]: > 10000 nM
substitution in LSD trained animals [30]: substituted responding in LSD trained animals
activity at SERT [31]: essentially no activity
EC50 [32]: > 10000 nM
displacement of standard radioligands [33]: more than 50%
brain penetration [34]: high brain penetration
displacement of standard radioligands [35]: more than 50%
